An excerpt weighted towards active compounds, which were near 2.6% of everything screened.
Yeast lifespan up: extends the lifespan of yeast; S. cerevisiae growth with nicotinamide, OD615; deaD strain in restrictive glucose medium; inhibition of the nicotinamide effect, % at 10 µM; 130,000 tested, 0.68% active;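 active = inhibition above a set limit, placed 3 SD over the median of all compounds, cut at about 26% in these data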
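Assay system: engineered S. cerevisiae DeaD replicative-lifespan strain, galactose-grown log-phase cells; medium: restrictive CSMM-D dextrose medium; also added: nicotinamide, 1.5 mM, co-present with compound; schedule: 48 h compound exposure at 30 °C, humidified; detection: absorbance at 615 nm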
Yeast growth inh: reduces growth of yeast BB579 in restrictive medium; inhibition, % at 10 µM; 140,000 tested, 0.51% active; S. cerevisiae BB579 growth, OD615, 48 h;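 active = inhibition above a set limit, 3 SD over the mean compound inhibition, cut at about 44% in these data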
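Detection: OD615 turbidity measurement; Material: Saccharomyces cerevisiae DeaD strain BB579, replicative lifespan model yeast; Timing: 48 h exposure, 30 °C; Doses: single 10 µM dose; Medium: CSMM-D restrictive synthetic medium containing dextrose (glucose); Controls: amphotericin B at 10 µg/mL as positive control.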
RAM inhibit: blocks the yeast RAM network; S. cerevisiae dse1pr::URA3 reporter, 5-FOA growth OD615, 2 d; analog-sensitive cbk1-as2 kinase mutant strain; inhibition, % at 50 µM; 190,000 tested, 1.8% active;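 active = inhibition above a set limit, 3 SD over mean compound inhibition, cut at about 8.4% in these data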;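 note: inhibition rescues growth on 5-FOA so higher OD means more RAM inhibition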
Large screens that a line does not name were inactive.

N#Cc1c2nc3ccccc3nc2n2cc(NC(=O)c3ccc(F)cc3)ccc12	RAM inhibit 9.8
CCOC(=O)c1ccc(NC(=O)CN2C(=O)CSCC2=O)cc1	none
COc1ccc(OC)c(-c2csc(NC(=O)Cc3cccs3)n2)c1	RAM inhibit 8.6 (no result: Yeast lifespan up, Yeast growth inh)
CCOC(=O)c1c(NC(=O)Cc2cccs2)sc(C(=O)NC2CCCCC2)c1C	none
Cc1ccc2nc(C)cc(C(=O)Nc3nccs3)c2c1	none (no result: Yeast lifespan up, Yeast growth inh)
CCOC(=O)C1(CCOC)CCN(C(C)CCc2ccc(OC)cc2)CC1 (stereo unspecified)	none (no result: Yeast lifespan up, Yeast growth inh)
O=[N+]([O-])C(=C1Nc2ccccc2N1)/C(Cl)=C(/Cl)Br	none
COC(=O)C1=C(C)N=c2s/c(=C/c3cccs3)c(=O)n2C1c1cccs1 (stereo unspecified)	RAM inhibit 9.2
COc1ccc(CNC(=O)C2CCN(S(=O)(=O)c3cccc4cccnc34)CC2)cc1	none
COc1ccc(CCNC(=O)c2cc(-c3cc(Cl)cc(Cl)c3)oc2C)cc1	none
O=C(N/N=C/c1cc(Br)cc(Br)c1O)c1ccncc1	none (no result: Yeast lifespan up, Yeast growth inh)
COc1cc(/C=C/C(=O)C2C(=O)C=C(C)OC2=O)cc(OC)c1O (stereo unspecified)	Yeast lifespan up 64
CSCCC(NC(=O)c1ccc(Cl)cc1)C(=O)OCC(=O)Nc1cc(Cl)ccc1C (stereo unspecified)	RAM inhibit 10
O=c1c2c3c(sc2ncn1/N=C/c1ccc([N+](=O)[O-])o1)CCCC3	Yeast lifespan up 65
Oc1ccc(/C=N/N=C(c2ccccc2)c2ccccc2)c(O)c1O	Yeast growth inh 90
CC(=O)Nc1ccc(OC(F)(F)C(F)F)c(NC(C)=O)c1	none
CCCc1cc(=O)oc2cc(OCc3cccc(OC)c3)c(Cl)cc12	RAM inhibit 11
COc1ccccc1NC(=S)NCCC(c1ccccc1)c1ccccc1	RAM inhibit 9.8
CCCCCCCCCCCCCCCC(O)C(N)CO (stereo unspecified)	Yeast growth inh 100
CC(=O)CC1(OC(C)=O)C(=O)N(C)c2ccccc21 (stereo unspecified)	none (no result: Yeast lifespan up, Yeast growth inh)
O=C1C2CC=C(Cl)CC2C(=O)N1CCC[n+]1cccc2ccccc21 (stereo unspecified)	none
CCOc1ccc(/C=C/C(=O)c2c(O)c3ccccc3oc2=O)cc1	Yeast lifespan up 80
CCn1c(=S)sc2c(=O)n(-c3ccccc3)c(SC)nc21	none
CCCNc1nc(Cl)nc(NC(C)(C)C)n1	none (no result: Yeast lifespan up, Yeast growth inh)
CCc1cc(=O)oc2cc(OCC(=O)O)c(Cl)cc12	none
CS(=O)(=O)C1=NSC2=NC(=O)/C(=C\c3ccc(-c4ccccc4)o3)C(=N)N21	none
CC1CCCN(c2ccc([N+](=O)[O-])cc2C(=O)c2ccccc2)C1 (stereo unspecified)	RAM inhibit 9.6
O=C(C1=C[C@@H](c2ccc(C(F)(F)F)cc2)C[C@@H](OCc2ccc(CO)cc2)O1)N1CCOCC1	RAM inhibit 9.0 (no result: Yeast lifespan up, Yeast growth inh)
Cc1ccc(NC(=S)NC(=O)c2ccc(-c3ccc(Cl)cc3)o2)c(O)c1	RAM inhibit 10
CCc1ccc(S(=O)(=O)NCCc2csc(-c3ccccc3)n2)s1	RAM inhibit 8.5
Cc1cc(C(=O)Nc2sc3c(c2C#N)CCC3)no1	none
CC(=O)Nc1ccc(N=Cc2c(O)c(C(=O)Nc3ccccc3)cc3ccccc23)cc1	none (no result: Yeast lifespan up, Yeast growth inh)
COc1ccc(-c2c(C)nn(-c3ccccc3)c2N)cc1OC	none (no result: Yeast lifespan up)
C=CCSC1=N/C(=C\c2ccc3c(c2)OCO3)C(=O)S1	none
CC(C)(c1ccccc1)c1ccc(OCC(O)CNC2CCN(Cc3ccccc3)CC2)cc1 (stereo unspecified)	none (no result: Yeast lifespan up, Yeast growth inh)
CCOc1ccc(-c2nn(-c3ccccc3)cc2/C=C2\SC(=S)N(C3CCS(=O)(=O)C3)C2=O)cc1 (stereo unspecified)	RAM inhibit 9.3
O=[N+]([O-])c1ccc(NCCCNS(=O)(=O)c2ccc(Cl)cc2)c(Cl)c1	RAM inhibit 10
CC(=O)Nc1ccc(OCC(O)Cn2c3ccccc3c3ccccc32)c(C)c1 (stereo unspecified)	none
COc1ccc(NC(=O)Nc2ccc(F)c(F)c2)c(OC)c1	none (no result: Yeast lifespan up, Yeast growth inh)
CCOc1cc(/C=N/NC(N)=O)cc(Br)c1OCC(=O)Nc1ccccc1C	none
CCOC(=O)Cn1nc(C)n(-c2ccc(F)cc2)c1=O	none (no result: Yeast lifespan up, Yeast growth inh)
CCCCOc1ccc(-c2nnn(CC(=O)Nc3ncc(CC(=O)OCC)s3)n2)cc1	RAM inhibit 9.3
Cc1ccc(CNC(=O)C(=O)NCC2OCCN2C(=O)c2cccs2)cc1 (stereo unspecified)	RAM inhibit 9.5
COc1cccc(NC(=O)CSc2ncnc3c2cnn3Cc2ccccc2)c1	RAM inhibit 8.4
CCCCC(=O)NC(=S)NNC(=O)c1ccc(Cl)cc1Cl	none (no result: Yeast lifespan up, Yeast growth inh)
O=C(/C=C/c1ccccc1Cl)c1cccnc1	none
O=Cc1cccn1-c1ccc(O)cc1	none (no result: Yeast lifespan up, Yeast growth inh)
COc1ccc(CC(=O)OCC(=O)NCCc2ccccc2)cc1OC	none
CCS(=O)(=O)n1nc(-c2ccccc2)nc1NCc1ccco1	none
COc1ccc(/C=C/C(=O)Nc2cc(C)nn2-c2nc3ccccc3n2Cc2cccc([N+](=O)[O-])c2)cc1	RAM inhibit 8.9
Cc1ccc(-n2nnnc2SCc2nnc(-c3ccccc3Br)o2)c(C)c1	RAM inhibit 11
O=C(NCc1ccccc1)C(=O)NCC1OCCN1C(=O)c1cccs1 (stereo unspecified)	none
COc1ccc(-n2c(SCC3OCCO3)nc3c(sc(=S)n3-c3ccccc3)c2=O)cc1OC	RAM inhibit 8.6 (no result: Yeast lifespan up, Yeast growth inh)
CCOC(=O)CSc1nc(-c2ccc3c(c2)OCO3)ccc1C#N	none
O=C(C1=C[C@H](c2ccc(C(F)(F)F)cc2)C[C@H](OCc2ccc(CO)cc2)O1)N1CCCCCCC1	none (no result: Yeast lifespan up, Yeast growth inh)
O=C(CNC1CCCCCC1)Nc1ccccc1N1CCOCC1	none (no result: Yeast lifespan up, Yeast growth inh)
O=C(Oc1ccc(/C=N/Nc2nc(N3CCCCC3)nc(N3CCCCC3)n2)cc1)c1ccco1	none (no result: Yeast lifespan up, Yeast growth inh)
Cc1cc(-c2nnc(CCC(=O)N3CCN(Cc4cccnc4)CC3)o2)c(C)o1	none (no result: Yeast lifespan up, Yeast growth inh)
CCOc1ccc(/C=C/C(=O)NCc2ccccc2)cc1	none
Clc1ccccc1/C=C/C=N/Nc1nc(N2CCOCC2)nc(N2CCOCC2)n1	none (no result: Yeast lifespan up, Yeast growth inh)
CCCCOc1ccc(Cc2c(Cl)nc(SC)nc2N2CCOCC2)cc1	none
COc1cc(SC#N)ccc1N=Cc1c(C)[nH]n(-c2ccc(Cl)cc2)c1=O	none
COC(=O)/C=C1\OC(c2ccccc2)=CC1=O	Yeast lifespan up 38.0
CCN(C(=O)CSc1nnnn1-c1ccccc1)C1CCS(=O)(=O)C1 (stereo unspecified)	none (no result: Yeast lifespan up, Yeast growth inh)
COc1cc(C2Nc3cccc4cccc(c34)N2)ccc1OC(C)=O	none
O=C(N/N=C/c1cccnc1)C1CC1(c1ccccc1)c1ccccc1 (stereo unspecified)	none (no result: Yeast lifespan up, Yeast growth inh)
COc1cc(/C=C/C(=O)N2CCCC2)cc(OC)c1OC	none
Cc1ccnc(NS(=O)(=O)c2ccc(NC(=O)C3C4C=CC(C4)C3C(=O)O)cc2)n1 (stereo unspecified)	none (no result: Yeast lifespan up, Yeast growth inh)
Cc1nnc(SCc2cc(=O)[nH]c(/N=C(\N)Nc3ccccc3Sc3ccccc3)n2)s1	RAM inhibit 9.0 (no result: Yeast lifespan up, Yeast growth inh)

Assay outcomes deposited in PubChem BioAssay by SRMLSC.
